Data set [1] has as its system Rattus norvegicus. The data set is described as follows: In Vivo effect on concentration of DOPAC in rat striatum at dose of 10 umol/kg administered intraperitoneally. The format is functional. The procedure, abridged:
(§1)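 Female Wistar-derived rats (180–220 g) were given drug ip in saline and killed by cervical dislocation 1 h later. Striata were frozen and homogenized in 0.1 M perchloric acid, then centrifuged (3000g, 7 °C, 15 min). DOPAC and HVA were purified on Sephadex G10, separated by RP18 HPLC with electrochemical detection, and expressed as % of control.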

Data set [2] has as its system Rattus norvegicus. The data set is described as follows: In Vivo effect on concentration of HVA in rat striatum at dose of 10 umol/kg administered intraperitoneally. The format is functional. The procedure, abridged: as §1
In data set [3] the test system is Rattus norvegicus. The data set is described as follows: In Vivo effect of agonist on the induction of stereotypy (continuous sniffing behavior in rat) at 10 umol/kg.
Data set [4] deals with Rattus norvegicus. The experiment in a line: In Vivo effect on concentration of DOPAC in rat striatum at 1 umol/kg. The format is functional.
The nature of data set [5]: Ionization constant in presence of nitrogen. The conditions noted are these: read-out: pKa1. Type of data set: physicochemical. The method in brief:
(§2)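 pKa was determined by the Albert and Serjeant method, as the mean of three to four determinations.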

Data set [6] in a line: Ionization constant in presence of hydroxyl. The conditions noted are these: read-out: pKa2. Type of data set: physicochemical. The method in brief: as §2
In data set [7] the test system is Rattus norvegicus. The data set is described as follows: In Vivo effect on concentration of HVA in rat striatum at 1 umol/kg. The format is functional.
Data set [8] can be described thus: Partition coefficient in octanol-buffer at a pH 7.4. Type of data set: physicochemical. The procedure, abridged:
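Distribution between 1-octanol and Na⁺/K⁺-phosphate buffer at pH 7.4, each phase presaturated with the other. Tubes were shaken closed and phases separated by centrifugation. Concentrations were measured by HPLC (C18) with electrochemical detection.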

The target in another data set is D(2) dopamine receptor (Rattus norvegicus, UniProt P61169). The experiment in a line: Potency to displace the specific in vitro binding of [3H]DP-5,6-ADTN to rat striatal membrane. Further details: species or system Striatum. The method in brief: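 Homogenized, washed rat striatal membranes were incubated with [³H]-DP-5,6-ADTN. Nonspecific binding was defined with 10⁻⁶ M (+)-butaclamol. Competitor was tested over 10⁻¹¹–10⁻⁴ M, in triplicate.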
Sequence of D(2) dopamine receptor (P61169 whole entry): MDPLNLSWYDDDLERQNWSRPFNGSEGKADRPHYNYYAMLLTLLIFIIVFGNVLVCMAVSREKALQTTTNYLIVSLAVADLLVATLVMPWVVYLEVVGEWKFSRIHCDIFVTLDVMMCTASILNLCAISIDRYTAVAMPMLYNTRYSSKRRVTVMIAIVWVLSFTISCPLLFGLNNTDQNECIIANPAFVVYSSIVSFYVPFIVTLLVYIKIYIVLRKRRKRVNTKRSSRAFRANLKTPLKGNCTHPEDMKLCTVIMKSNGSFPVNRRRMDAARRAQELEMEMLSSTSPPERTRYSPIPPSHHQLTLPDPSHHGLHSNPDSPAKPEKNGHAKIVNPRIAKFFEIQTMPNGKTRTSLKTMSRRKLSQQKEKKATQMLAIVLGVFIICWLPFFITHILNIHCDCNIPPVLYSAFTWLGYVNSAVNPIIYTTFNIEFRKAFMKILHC

The test system of data set [9] is Rattus norvegicus. The data set is described as follows: In vivo effect on concentration of DOPAC in rat striatum at dose of 10 umol/kg administered intraperitoneally. Type of data set: functional. The procedure, abridged:
as §1

The subject of data set [10] is Rattus norvegicus. The data set is described as follows: In Vivo effect of agonist on the induction of stereotypy (continuous sniffing behavior in rat) at 10 umol/kg; Inactive. The format is functional, organism-based.
For data set [11], the system named is Rattus norvegicus. The data set is described as follows: In Vivo effect of agonist on the induction of stereotypy (continuous sniffing behavior in rat) ED50.
Data set [12] has as its system Rattus norvegicus. The data set is described as follows: In Vivo effect on concentration of DOPAC in rat striatum at dose of 0.4 umol/kg administered intraperitoneally. The format is functional.
Data set [13] relates to Rattus norvegicus. The data set is described as follows: In Vivo effect on concentration of HVA in rat striatum at dose of 0.4 umol/kg administered intraperitoneally. The format is functional.
Data set [14] concerns the target Dopamine D2 receptor (Bos taurus). The data set is described as follows: Potency to displace the specific in vitro binding of [3H]N-0437 to calf striatal membrane.
Data set [15] concerns Rattus norvegicus. The data set is described as follows: In Vivo effect of agonist on the induction of stereotypy (continuous sniffing behavior in rat) at 0.4 umol/kg. Type of data set: functional.

Activity calls are given as the source filed them. The calls are words filed in the database; no cut-off is given here.

A word on the ED50: it is the dose that gives a 50% effect, or the effect in half of the subjects. For the compound `CN1CCc2cccc3c2[C@H]1Cc1ccc(O)c(O)c1-3` [APOMORPHINE], the Control was 48% in the data set on Rattus norvegicus [1] and 40% with Rattus norvegicus [2]. Moreover, the ED50 with Rattus norvegicus [3] came to 2.3 µmol/kg.

One may read the logD as the decadic logarithm of the distribution of all forms, ionised or not, between an organic phase and buffer at a given pH. Take `CCCN(CCC)C1CCc2c(O)cccc2C1` (stereo not given) [5-OH-DPAT]: the results for the Control with Rattus norvegicus [4] and in the data set on Rattus norvegicus [7] were 73% and 60%, respectively. The pKa in data set [5] turned out to be 9.4; in data set [6], 10.9. For the same compound, the log distribution coefficient (logD) in [8] turned out to be 1.53.

For orientation: IC50 means the midpoint of a concentration-inhibition curve. Higher therefore signals weaker potency. For `CCCN(CCC)C1COc2c(O)cccc2C1` (stereo not given), the pKa in [5] was found to be 8.2; in data set [6] it was 9.9. Further, in data set [8], the logD worked out at 2.44. Further, at D(2) dopamine receptor, the half-inhibitory concentration (IC50) came to 4 nM.

With `CCCN1CCO[C@@H]2c3cc(O)ccc3OC[C@H]21`, the Control with Rattus norvegicus [2] and in the data set on Rattus norvegicus [9] was 100% each time. Also, the pKa was 6.1 in [5] and 10.3 in data set [6]. Further, the logD in data set [8] amounted to 1.97. In addition, at D(2) dopamine receptor, the IC50 amounted to 3070 nM. Besides, in the data set with Rattus norvegicus [10], the ED50 result was “inactive”.

Consider `CCCN(CCC)C1CCc2ccc(O)cc2C1` (stereo not given), for which the results for the Control with Rattus norvegicus [4] and in the data set with Rattus norvegicus [7] were 72% and 56%, respectively. Besides, the pKa in data set [5] was 9.4; in [6], 10.7. In data set [8], this compound had a logD of 1.45.

With `CCCN(CCC)C1COc2ccc(O)cc2C1` (stereo not given), the pKa in data set [5] is 8.1; in data set [6] it was 9.6. Moreover, the logD in data set [8] stood at 2.39.

In turn, `CCCN1CCO[C@@H]2c3cc(O)ccc3CC[C@H]21` [NAXAGOLIDE] had an ED50 in the data set with Rattus norvegicus [11] of 0.5 µmol/kg. For the same compound, the pKa in data set [5] was 7.5; in data set [6] it was 10.9. In addition, the Control with Rattus norvegicus [12] was 67%; in the data set on Rattus norvegicus [13], 44%. This compound also came in with a logD in data set [8] of 2.09. The compound further gave a half-inhibitory concentration (IC50) on D(2) dopamine receptor of 3 nM.

As to `CCCN1CCO[C@@H]2c3cccc(O)c3CC[C@H]21`, the half-inhibitory concentration (IC50) in data set [14] was 24 nM; at D(2) dopamine receptor, 75 nM. For the same compound, the pKa came out at 7.4 in data set [5] and 10.5 in data set [6]. Besides, the values for the Control in the data set on Rattus norvegicus [12] and in the data set on Rattus norvegicus [13] were 101% and 86%, respectively. In addition, it took a dose of 7.5 mg/kg to reach the 50% effect level in the data set on Rattus norvegicus [15] (ED50). For the same compound, in [8], the logD was 2.22.

For the compound `CCCN1CCO[C@@H]2c3cccc(O)c3OC[C@H]21`, the IC50 in [14] turned out to be 8900 nM; at D(2) dopamine receptor, 2920 nM. The Control in the data set on Rattus norvegicus [1] came out at 108%; in the data set with Rattus norvegicus [2], 110%. Moreover, the figures for the pKa in data set [5] and in data set [6] were 5.8 and 10.2, respectively. This compound had a logD in [8] of 1.93. Further, the ED50 entry with Rattus norvegicus [10] is “inactive”.

For the origin of these results see ChEMBL document CHEMBL1124010, “Synthesis and pharmacology of trans-4-n-propyl-3,4,4a,10b-tetrahydro-2H,5H-1-benzopyrano[4,3-b ]-1,4-oxazin-7- and -9-ols: the significance of nitrogen pKa values for central dopamine receptor activation” (J Med Chem, 1988).
